Assay [1] deals with T1, NAD-dependent protein deacetylase sirtuin-3, mitochondrial (Homo sapiens, UniProt Q9NTG7).
T1 sequence (Q9NTG7 whole entry): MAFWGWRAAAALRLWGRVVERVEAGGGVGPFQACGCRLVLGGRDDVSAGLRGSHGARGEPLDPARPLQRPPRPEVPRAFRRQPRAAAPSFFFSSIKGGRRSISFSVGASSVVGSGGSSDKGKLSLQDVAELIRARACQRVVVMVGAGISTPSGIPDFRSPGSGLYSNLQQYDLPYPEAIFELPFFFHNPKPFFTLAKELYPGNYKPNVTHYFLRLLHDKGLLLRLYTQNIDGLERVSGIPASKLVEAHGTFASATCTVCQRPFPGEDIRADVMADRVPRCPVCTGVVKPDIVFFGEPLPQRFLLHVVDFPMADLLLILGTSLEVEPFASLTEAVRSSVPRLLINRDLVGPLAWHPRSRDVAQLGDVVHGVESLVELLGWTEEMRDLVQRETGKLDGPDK
In words: Inhibition of recombinant human SIRT3 (118 to 399 residues) defatty-acylase activity expressed in Escherichia coli using SFP3 as substrate measured at 5 mins interval for 60 mins in presence of NAD+ by fluorescence assay.

The target in assay [2] is T2, NAD-dependent protein deacetylase sirtuin-2 (Homo sapiens, UniProt Q8IXJ6).
T2 sequence (Q8IXJ6 whole entry): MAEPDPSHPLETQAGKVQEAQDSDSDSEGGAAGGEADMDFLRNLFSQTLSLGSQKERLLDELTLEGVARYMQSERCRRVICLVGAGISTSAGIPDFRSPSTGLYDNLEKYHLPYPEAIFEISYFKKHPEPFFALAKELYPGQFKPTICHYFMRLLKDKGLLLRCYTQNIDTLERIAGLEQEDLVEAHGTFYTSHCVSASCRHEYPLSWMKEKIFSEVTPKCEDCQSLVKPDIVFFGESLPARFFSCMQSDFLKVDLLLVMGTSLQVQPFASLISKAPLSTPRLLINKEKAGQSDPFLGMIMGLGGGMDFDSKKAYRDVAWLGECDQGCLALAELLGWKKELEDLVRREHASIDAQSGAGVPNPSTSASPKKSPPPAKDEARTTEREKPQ
In words: Inhibition of recombinant human SIRT2 deacylation activity using Fluor de Lys Sirt2 as substrate measured at 5 mins interval for 30 mins in presence of NAD+ by fluorescence assay.

The target of assay [3] is T2, NAD-dependent protein deacetylase sirtuin-2. In words: Inhibition of recombinant human SIRT2 deacylation activity expressed in Escherichia coli Rosetta2 using Fluor-de-Lys-SIRT2 deacetylase substrate measured after 2 hrs by fluorescence assay.
Assay [4] shares this target. In words: Inhibition of recombinant human SIRT2 defatty-acylase activity using SFP3 as substrate measured at 5 mins interval for 60 mins in presence of NAD+ by fluorescence assay.
Assay [5] shares this target. In words: Inhibition of recombinant human SIRT2 demyristoylase activity using p53(Myr)-AMC as substrate measured after 3 hrs in presence of NAD+ and trypsin by fluorescence assay.
Assay [6] addresses T3, NAD-dependent protein deacetylase sirtuin-1 (Homo sapiens, UniProt Q96EB6).
T3 sequence (Q96EB6 whole entry): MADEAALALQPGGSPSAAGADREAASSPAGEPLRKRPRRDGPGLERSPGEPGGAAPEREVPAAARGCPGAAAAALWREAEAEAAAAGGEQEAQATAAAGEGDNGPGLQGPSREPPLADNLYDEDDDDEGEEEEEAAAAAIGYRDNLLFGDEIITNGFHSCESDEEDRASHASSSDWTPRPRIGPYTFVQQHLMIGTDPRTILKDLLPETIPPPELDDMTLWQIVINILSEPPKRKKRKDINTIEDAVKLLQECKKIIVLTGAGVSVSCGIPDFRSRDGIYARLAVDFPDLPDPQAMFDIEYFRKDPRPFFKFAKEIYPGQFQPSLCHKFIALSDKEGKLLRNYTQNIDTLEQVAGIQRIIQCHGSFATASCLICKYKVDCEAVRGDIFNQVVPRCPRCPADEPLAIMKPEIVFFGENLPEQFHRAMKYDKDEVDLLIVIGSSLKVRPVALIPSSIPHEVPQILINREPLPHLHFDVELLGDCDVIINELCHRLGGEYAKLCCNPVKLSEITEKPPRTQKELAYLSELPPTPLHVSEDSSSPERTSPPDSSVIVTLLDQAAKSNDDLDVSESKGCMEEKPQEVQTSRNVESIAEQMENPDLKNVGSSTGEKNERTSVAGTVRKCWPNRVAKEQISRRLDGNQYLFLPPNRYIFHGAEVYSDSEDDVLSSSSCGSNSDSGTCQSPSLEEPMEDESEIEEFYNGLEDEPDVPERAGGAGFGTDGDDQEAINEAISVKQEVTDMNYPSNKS
In words: Inhibition of recombinant human C-terminal His6-tagged SIRT1 (Met1 to Ser747 residues) defatty-acylase activity expressed in Escherichia coli using SFP3 as substrate measured at 5 mins interval for 60 mins in presence of NAD+ by fluorescence assay.

For assay [7], the target named is T3, NAD-dependent protein deacetylase sirtuin-1. In words: Inhibition of recombinant human C-terminal His6-tagged SIRT1 (Met1 to Ser747 residues) demyristoylase activity expressed in Escherichia coli using p53(Myr)-AMC as substrate measured after 3 hrs in presence of NAD+ and trypsin by fluorescence assay. In short, it runs like this:
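SIRT1 at 14 nM final with 50 μM p53(Myr)-AMC and 500 μM NAD⁺ in Tris-HCl pH 8.0/NaCl/DTT/Triton buffer, 0.5% DMSO, 3 h at room temperature. Trypsin (100 nM final) plus nicotinamide (1 mM final) then added. Fluorescence Ex 355/Em 460 nm read every 5 min for 20 min at 37 °C. n = 3.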

The target in assay [8] is T1, NAD-dependent protein deacetylase sirtuin-3, mitochondrial. In words: Inhibition of recombinant human SIRT3 (118 to 399 residues) demyristoylase activity expressed in Escherichia coli using p53(Myr)-AMC as substrate measured after 3 hrs in presence of NAD+ and trypsin by fluorescence assay.
In assay [9] the target is NAD-dependent protein deacylase sirtuin-6 (Homo sapiens, UniProt Q8N6T7). In words: Inhibition of recombinant human N-terminal polyhis-tagged SIRT6 (1 to 355 residues) defatty-acylase activity expressed in Escherichia coli using SFP3 as substrate measured at 5 mins interval for 60 mins in presence of NAD+ by fluorescence assay. In short, it runs like this: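 SIRT6 at 48 nM final with 2.5 μM SFP3 and 500 μM NAD⁺ in Tris-HCl pH 8.0 buffer with 150 mM NaCl, 1 mM DTT, 0.05% Triton X-100, final 0.2% DMSO. Enzyme added last. Fluorescence Ex 485/Em 535 nm read every 5 min for 60 min at 37 °C.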
NAD-dependent protein deacylase sirtuin-6, sequence (Q8N6T7 whole entry, the tested form may be a part): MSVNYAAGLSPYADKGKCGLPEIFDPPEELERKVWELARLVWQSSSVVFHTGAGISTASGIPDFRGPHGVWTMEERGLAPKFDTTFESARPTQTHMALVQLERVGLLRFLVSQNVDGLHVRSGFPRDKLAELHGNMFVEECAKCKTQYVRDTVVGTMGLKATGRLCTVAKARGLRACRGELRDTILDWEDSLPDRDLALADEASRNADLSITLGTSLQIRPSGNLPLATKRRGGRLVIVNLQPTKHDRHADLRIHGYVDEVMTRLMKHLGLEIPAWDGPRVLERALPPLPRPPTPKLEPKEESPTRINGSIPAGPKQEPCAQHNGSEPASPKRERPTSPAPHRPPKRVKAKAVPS

Among the data in ChEMBL document CHEMBL4304758, “Development of Peptide-Based Sirtuin Defatty-Acylase Inhibitors Identified by the Fluorescence Probe, SFP3, That Can Efficiently Measure Defatty-Acylase Activity of Sirtuin” (J Med Chem, 2019) are IC50 values, retold here.

Structures can show the parent of a compound that is named as a salt. Non-standard residues stand in square brackets, D forms with d. Residues, ends and D or L forms follow the SMILES beside them. *: point of attachment. Lys(thiomyristoyl) = CCCCCCCCCCCCCC(=S)NCCCC[C@H](N)C(=O)O; Tfa = O=C(C(F)(F)F)*

As to `CC[C@H](C)[C@H](NC(=O)[C@H](CCCNC(=N)N)NC(C)=O)C(=O)N[C@@H](CCCCNC(=O)C(F)(F)F)C(=O)N[C@@H](CCCNC(=N)N)C(=O)N[C@@H](Cc1ccc(O)cc1)C(N)=O` (Ac-RIK(Tfa)RY-NH2), the IC50 in assay [1] was 540 nM; in [2] it was 67 nM; in assay [3], 31 nM; in assay [4] it was 320 nM; in assay [5] it was 1100 nM; in assay [6], over 2000 nM.
For the compound `CCCCCCCCCCCCCC(=S)NCCCC[C@H](NC(=O)[C@@H](NC(=O)[C@H](CCCNC(=N)N)NC(C)=O)[C@@H](C)CC)C(=O)N[C@@H](CCCNC(=N)N)C(=O)N[C@@H](Cc1ccc(O)cc1)C(N)=O` (Ac-RI[Lys(thiomyristoyl)]RY-NH2), the IC50 in [7] worked out at 26 nM; in assay [1], 46 nM; in assay [2], 110 nM; in assay [8] it was 130 nM; in assay [4] it was 22 nM; in [5] it was 44 nM. The IC50 worked out at 330 nM in assay [6] and 250 nM in assay [9].
